Here are results for 3 compounds from ChEMBL document CHEMBL1811897, “Nicotinic acetylcholine receptor efficacy and pharmacological properties of 3-(substituted phenyl)-2β-substituted tropanes” (J Med Chem, 2010).

pIC50: −log10 of the molar value. The source made the active and inactive calls.

Sodium-dependent noradrenaline transporter, sequence (P23975 whole entry): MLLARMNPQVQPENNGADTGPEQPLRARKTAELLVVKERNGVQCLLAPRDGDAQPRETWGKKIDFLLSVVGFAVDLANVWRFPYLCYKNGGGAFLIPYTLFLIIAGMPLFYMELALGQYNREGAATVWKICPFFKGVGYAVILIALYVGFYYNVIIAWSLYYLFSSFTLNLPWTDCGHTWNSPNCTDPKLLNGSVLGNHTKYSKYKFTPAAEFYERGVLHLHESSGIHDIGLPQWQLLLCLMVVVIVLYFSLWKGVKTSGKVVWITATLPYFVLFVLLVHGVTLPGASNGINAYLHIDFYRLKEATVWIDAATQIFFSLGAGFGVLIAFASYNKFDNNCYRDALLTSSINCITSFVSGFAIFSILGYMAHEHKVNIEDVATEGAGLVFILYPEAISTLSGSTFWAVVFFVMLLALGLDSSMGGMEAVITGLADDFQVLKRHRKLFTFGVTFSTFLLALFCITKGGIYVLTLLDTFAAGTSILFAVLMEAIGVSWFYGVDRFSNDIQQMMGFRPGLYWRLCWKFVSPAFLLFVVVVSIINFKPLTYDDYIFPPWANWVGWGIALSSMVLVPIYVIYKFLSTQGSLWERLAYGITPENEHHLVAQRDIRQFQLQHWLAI
T2 sequence (P02708 whole entry): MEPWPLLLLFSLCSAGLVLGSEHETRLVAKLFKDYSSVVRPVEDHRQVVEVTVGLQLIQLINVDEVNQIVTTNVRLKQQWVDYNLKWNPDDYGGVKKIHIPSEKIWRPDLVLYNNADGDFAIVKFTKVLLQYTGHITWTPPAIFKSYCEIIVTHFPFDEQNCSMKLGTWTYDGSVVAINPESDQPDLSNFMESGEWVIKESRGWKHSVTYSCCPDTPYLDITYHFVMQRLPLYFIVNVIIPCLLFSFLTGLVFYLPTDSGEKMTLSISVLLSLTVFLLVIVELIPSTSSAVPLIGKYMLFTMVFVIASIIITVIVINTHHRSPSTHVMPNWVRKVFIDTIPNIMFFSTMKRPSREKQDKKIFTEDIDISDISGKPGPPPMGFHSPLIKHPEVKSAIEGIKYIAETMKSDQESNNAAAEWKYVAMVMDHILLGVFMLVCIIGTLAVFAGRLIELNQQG
T2 sequence (P07510 whole entry): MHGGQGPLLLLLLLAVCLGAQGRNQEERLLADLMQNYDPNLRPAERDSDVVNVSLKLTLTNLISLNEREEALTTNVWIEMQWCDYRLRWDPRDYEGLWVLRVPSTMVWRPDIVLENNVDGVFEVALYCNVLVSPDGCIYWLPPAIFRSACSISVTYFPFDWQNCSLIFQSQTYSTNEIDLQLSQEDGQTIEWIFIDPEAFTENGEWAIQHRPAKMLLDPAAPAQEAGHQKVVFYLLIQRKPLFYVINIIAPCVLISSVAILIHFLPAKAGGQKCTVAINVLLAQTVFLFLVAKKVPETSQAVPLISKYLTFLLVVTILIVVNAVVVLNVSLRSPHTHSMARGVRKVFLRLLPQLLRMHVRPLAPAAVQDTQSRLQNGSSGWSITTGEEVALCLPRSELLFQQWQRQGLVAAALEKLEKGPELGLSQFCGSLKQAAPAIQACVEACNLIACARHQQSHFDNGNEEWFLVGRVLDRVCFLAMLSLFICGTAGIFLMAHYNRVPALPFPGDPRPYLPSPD
T2 sequence (P11230 whole entry): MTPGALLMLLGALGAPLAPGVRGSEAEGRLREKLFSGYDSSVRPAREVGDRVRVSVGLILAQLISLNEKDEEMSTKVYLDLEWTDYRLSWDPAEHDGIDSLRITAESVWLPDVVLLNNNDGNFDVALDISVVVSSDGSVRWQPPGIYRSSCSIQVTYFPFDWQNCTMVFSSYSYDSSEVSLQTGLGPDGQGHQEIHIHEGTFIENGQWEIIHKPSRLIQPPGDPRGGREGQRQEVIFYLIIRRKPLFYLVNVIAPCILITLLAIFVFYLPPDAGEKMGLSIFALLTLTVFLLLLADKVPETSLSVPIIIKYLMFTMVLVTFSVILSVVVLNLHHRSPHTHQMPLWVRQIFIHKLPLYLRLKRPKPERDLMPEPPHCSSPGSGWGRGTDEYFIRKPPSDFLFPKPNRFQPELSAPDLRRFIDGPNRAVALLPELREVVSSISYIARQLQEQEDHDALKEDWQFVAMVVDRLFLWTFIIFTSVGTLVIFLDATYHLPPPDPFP
T2 sequence (Q07001 whole entry): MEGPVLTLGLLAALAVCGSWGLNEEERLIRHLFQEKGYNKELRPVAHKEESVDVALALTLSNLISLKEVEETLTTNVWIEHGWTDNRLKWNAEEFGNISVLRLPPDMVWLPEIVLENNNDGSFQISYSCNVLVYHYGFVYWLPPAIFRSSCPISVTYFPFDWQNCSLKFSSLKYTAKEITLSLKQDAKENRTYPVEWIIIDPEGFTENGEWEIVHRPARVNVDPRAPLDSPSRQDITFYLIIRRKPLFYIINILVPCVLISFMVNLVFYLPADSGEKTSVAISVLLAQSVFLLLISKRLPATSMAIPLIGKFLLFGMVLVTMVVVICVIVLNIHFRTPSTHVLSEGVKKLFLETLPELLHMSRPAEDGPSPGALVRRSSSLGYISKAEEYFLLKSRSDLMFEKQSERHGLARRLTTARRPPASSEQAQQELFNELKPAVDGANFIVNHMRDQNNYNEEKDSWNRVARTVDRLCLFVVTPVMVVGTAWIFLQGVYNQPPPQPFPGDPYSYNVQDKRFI

For one assay, the target named is T1, Neuronal acetylcholine receptor; alpha4/beta4 (Homo sapiens, UniProt P30926+P43681). Kind of assay: Agonist activity against human alpha4beta4 nAChR in SHEP1 cells assessed as 86Rb+ efflux at 5 nM to 100 uM. The assay is classed as functional, cell-based.
T1 sequence (P30926 whole entry): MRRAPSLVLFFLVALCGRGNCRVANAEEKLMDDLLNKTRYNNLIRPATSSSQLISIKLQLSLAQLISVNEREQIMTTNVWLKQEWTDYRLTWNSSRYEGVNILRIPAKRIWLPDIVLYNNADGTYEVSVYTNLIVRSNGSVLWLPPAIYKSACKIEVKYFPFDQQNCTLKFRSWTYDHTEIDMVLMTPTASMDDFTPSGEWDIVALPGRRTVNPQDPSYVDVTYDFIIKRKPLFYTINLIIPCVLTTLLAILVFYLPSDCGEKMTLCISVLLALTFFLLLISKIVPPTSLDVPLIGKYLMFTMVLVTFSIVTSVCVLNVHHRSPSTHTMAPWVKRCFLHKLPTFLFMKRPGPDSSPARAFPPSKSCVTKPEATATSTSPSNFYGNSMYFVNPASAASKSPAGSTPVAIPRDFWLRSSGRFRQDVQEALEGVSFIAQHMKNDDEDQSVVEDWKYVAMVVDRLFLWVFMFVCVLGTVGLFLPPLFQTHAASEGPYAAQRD
T1 sequence (P43681 whole entry): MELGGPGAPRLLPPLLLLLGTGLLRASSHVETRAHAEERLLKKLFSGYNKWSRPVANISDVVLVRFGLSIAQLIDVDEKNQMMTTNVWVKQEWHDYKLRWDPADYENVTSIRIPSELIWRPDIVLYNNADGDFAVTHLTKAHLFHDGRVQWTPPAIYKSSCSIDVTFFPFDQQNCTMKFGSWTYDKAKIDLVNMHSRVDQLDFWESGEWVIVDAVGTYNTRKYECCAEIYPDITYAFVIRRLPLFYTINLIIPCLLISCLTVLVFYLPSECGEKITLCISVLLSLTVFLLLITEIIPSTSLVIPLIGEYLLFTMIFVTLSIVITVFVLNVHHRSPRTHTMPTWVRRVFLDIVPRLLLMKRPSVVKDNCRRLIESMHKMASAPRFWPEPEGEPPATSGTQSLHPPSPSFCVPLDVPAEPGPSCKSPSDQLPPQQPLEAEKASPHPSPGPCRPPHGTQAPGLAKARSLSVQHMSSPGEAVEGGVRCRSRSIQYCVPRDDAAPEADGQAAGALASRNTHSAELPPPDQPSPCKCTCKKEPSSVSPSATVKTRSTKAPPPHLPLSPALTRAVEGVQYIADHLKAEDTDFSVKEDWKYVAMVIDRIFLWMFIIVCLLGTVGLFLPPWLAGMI
Details: not given
Summed up: (§1)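 Test ligands were applied alone at ~5 nM to 100 μM in 86Rb+ efflux assays. Cells were TE671/RD (endogenous muscle-type α1*), SH-SY5Y (endogenous α3β4*) or transfected SH-EP1 (human α4β2 or α4β4). Non-specific efflux was subtracted. Intrinsic activity was normalized to specific efflux, defined as efflux with fully efficacious carbamylcholine minus efflux with buffer alone.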
In the case of `COC(=O)[C@@H]1[C@H]2CC[C@@H](C[C@H]1c1ccc(C)c(F)c1)N2`, the outcome was inactive.

As for `CCc1cc([C@H]2[C@@H](c3ccc(C)cc3)C[C@@H]3CC[C@H]2N3C)on1`, the result was inactive.

For the next assay, the system named is Mus musculus. Kind of assay: Inhibition of nicotine-induced antinociception activity in ICR mouse assessed as paw licking and jumping latency dministered subcutaneously 15 mins prior to nicotine challenge and measured after 5 mins of 2.5 mg/kg nicotine challenge by hot plate test. The assay is classed as functional, organism-based. Further details: dose 2.5 mg/kg, route subcutaneous.
Details: not given
In short, it runs like this: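 Hot plate was held at 55 °C with a 40 s cutoff. End-point was paw lick or jump. Control latency was measured twice, ≥10 min apart. Response was calculated as %MPE. Groups of 8–12; AD50 from ≥4 doses.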
With `COC(=O)[C@@H]1[C@H]2CC[C@@H](C[C@H]1c1ccc(C)c(F)c1)N2`, the IC50 was 2.6 mg/kg.

On to `CCc1cc([C@H]2[C@@H](c3ccc(C)cc3)C[C@@H]3CC[C@H]2N3C)on1`, for which the IC50 worked out at 1.6 mg/kg.

Another assay concerns the target Sodium-dependent noradrenaline transporter (Homo sapiens, UniProt P23975). Kind of assay: Inhibition of human NET expressed in HEK293 cells assessed as inhibition of [3H]NE reuptake after 10 mins by scintillation counting. The assay is classed as cell-based.
Details: not given
Turning to `COC(=O)[C@@H]1[C@H]2CC[C@@H](C[C@H]1c1ccc(C)c(F)c1)N2`, the negative logarithm of the IC50 (pIC50) is 9.30.

Regarding `CCc1cc([C@H]2[C@@H](c3ccc(C)cc3)C[C@@H]3CC[C@H]2N3C)on1`, the pIC50 is 7.96.

The test system of a further assay is Mus musculus. Description: Inhibition of nicotine-induced antinociception activity in ICR mouse assessed as latency to remove tail administered subcutaneously 15 mins prior to nicotine challenge and measured after 5 mins of 2.5 mg/kg nicotine challenge by tail-flick test. The assay is classed as functional, organism-based. Further details: dose 2.5 mg/kg, route subcutaneous.
Details: not given
In short, it runs like this:
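Radiant heat was aimed at the upper tail, with a 10 s cutoff. Baseline latency was 2–4 s for each mouse. Response was expressed as %MPE. AD50 with confidence limits came from ≥4 doses and ≥8 mice per dose.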
For `COC(=O)[C@@H]1[C@H]2CC[C@@H](C[C@H]1c1ccc(C)c(F)c1)N2`, the IC50 amounted to 0.002 mg/kg.

As to `CCc1cc([C@H]2[C@@H](c3ccc(C)cc3)C[C@@H]3CC[C@H]2N3C)on1`, the IC50 is 0.008 mg/kg.

A further assay concerns the target Neuronal acetylcholine receptor; alpha3/beta4 (Homo sapiens) (UniProt P30926+P32297). Description: Antagonist activity against human ganglionic alpha3beta4 nAChR in SHSY5Y cells assessed as inhibition of carbamylcholine induced 86Rb+ efflux at 10 uM. The assay is classed as functional, cell-based. As to conditions: SH-SY5Y.
For `CCc1cc([C@H]2[C@@H](c3ccc(C)cc3)C[C@@H]3CC[C@H]2N3C)on1`, the inhibition result is “Active”.

The species entered for another assay is Homo sapiens. Description: Selectivity for human DAT over human ganglionic alpha3beta4alpha5beta2 nAChR.
Details: not given
As for `CCc1cc([C@H]2[C@@H](c3ccc(C)cc3)C[C@@H]3CC[C@H]2N3C)on1`, the Ratio IC50 is greater than 2000.

The next assay has as its target T2, Acetylcholine receptor; alpha1/beta1/delta/gamma (Homo sapiens, UniProt P02708+P07510+P11230+Q07001). Description: Antagonist activity against human muscle-type alpha1beta1gammadelta nAChR in TE671/RD cells assessed as inhibition of carbamylcholine induced 86Rb+ efflux. The class given is functional, cell-based.
Details: not given
In short, it runs like this: (§2)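 86Rb+ efflux was evoked by carbamylcholine at its EC80–EC90 concentration, with test ligand present. Cells were TE671/RD (α1*), SH-SY5Y (α3β4*) or transfected SH-EP1 (α4β2 or α4β4). For weak antagonists the minimum was fixed at 0%.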
Turning to `COC(=O)[C@@H]1[C@H]2CC[C@@H](C[C@H]1c1ccc(C)c(F)c1)N2`, the pIC50 was 5.14.

On to `CCc1cc([C@H]2[C@@H](c3ccc(C)cc3)C[C@@H]3CC[C@H]2N3C)on1`, for which the pIC50 was 5.00.

The next assay deals with Mus musculus. Kind of assay: Inhibition of nicotine-induced hypolocomotion in ICR mouse assessed as number of photocell interruption dministered subcutaneously 15 mins prior to nicotine challenge and measured after 5 mins of […] nicotine challenge. The assay is classed as functional, organism-based.
Details: not given
Further details: dose 1.5 mg/kg, route subcutaneous.
As for `COC(=O)[C@@H]1[C@H]2CC[C@@H](C[C@H]1c1ccc(C)c(F)c1)N2`, the IC50 was 1.65 mg/kg.

Turning to `CCc1cc([C@H]2[C@@H](c3ccc(C)cc3)C[C@@H]3CC[C@H]2N3C)on1`, the IC50 stood at 0.2 mg/kg.

The target in another assay is Sodium-dependent serotonin transporter (Homo sapiens, UniProt P31645). Kind of assay: Inhibition of human SERTexpressed in HEK293 cells assessed as inhibition of [3H]5HT reuptake after 10 mins by scintillation counting. The class given is cell-based.
Details: not given
For the compound `COC(=O)[C@@H]1[C@H]2CC[C@@H](C[C@H]1c1ccc(C)c(F)c1)N2`, the pIC50 is 6.96.

For the compound `CCc1cc([C@H]2[C@@H](c3ccc(C)cc3)C[C@@H]3CC[C@H]2N3C)on1`, the pIC50 was 5.59.

The target in a further assay is T3, Neuronal acetylcholine receptor; alpha4/beta2 (Homo sapiens, UniProt P17787+P43681). Description: Antagonist activity against human alpha4beta2 nAChR in SHEP1 cells assessed as inhibition of carbamylcholine induced 86Rb+ efflux. The class given is functional, cell-based.
T3 sequence (P17787 whole entry): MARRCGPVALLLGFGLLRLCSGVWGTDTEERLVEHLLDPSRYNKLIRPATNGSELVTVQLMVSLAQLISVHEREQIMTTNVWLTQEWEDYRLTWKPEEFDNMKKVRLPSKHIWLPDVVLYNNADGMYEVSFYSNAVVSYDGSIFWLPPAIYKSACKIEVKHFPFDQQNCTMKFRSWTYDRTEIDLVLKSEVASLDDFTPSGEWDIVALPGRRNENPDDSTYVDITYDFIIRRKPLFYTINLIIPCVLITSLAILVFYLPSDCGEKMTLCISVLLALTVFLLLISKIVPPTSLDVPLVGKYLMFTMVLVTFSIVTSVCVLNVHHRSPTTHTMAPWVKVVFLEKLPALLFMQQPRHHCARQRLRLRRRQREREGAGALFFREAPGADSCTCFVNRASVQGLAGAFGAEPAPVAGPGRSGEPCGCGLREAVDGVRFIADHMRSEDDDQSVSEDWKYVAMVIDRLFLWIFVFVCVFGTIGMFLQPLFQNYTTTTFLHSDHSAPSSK
T3 sequence (P43681 whole entry): as the sequence (P43681 whole entry) above
Details: not given
Summed up: as §2
As to `COC(=O)[C@@H]1[C@H]2CC[C@@H](C[C@H]1c1ccc(C)c(F)c1)N2`, the pIC50 was 4.96.

With `CCc1cc([C@H]2[C@@H](c3ccc(C)cc3)C[C@@H]3CC[C@H]2N3C)on1`, the negative logarithm of the IC50 (pIC50) is 4.82.

The target of a further assay is T3, Neuronal acetylcholine receptor; alpha4/beta2. Kind of assay: Agonist activity at human alpha4beta2 nAChR in SHEP1 cells assessed as 86Rb+ efflux at 5 nM to 100 uM. The class given is functional, cell-based.
Details: not given
In short, it runs like this:
as §1
For the compound `COC(=O)[C@@H]1[C@H]2CC[C@@H](C[C@H]1c1ccc(C)c(F)c1)N2`, the result was inactive.

Regarding `CCc1cc([C@H]2[C@@H](c3ccc(C)cc3)C[C@@H]3CC[C@H]2N3C)on1`, the outcome was inactive.

The next assay concerns Mus musculus. Kind of assay: Inhibition of nicotine-induced conditioned place preference in ICR mouse assessed as activity count and time spent in chamberdministered subcutaneously 15 mins prior to 0.5 mg/kg nicotine challenge up to 4 days using photosensors. The class given is functional, organism-based.
Details: not given
Also on record: dose 0.5 mg/kg, route subcutaneous. In short, it runs like this:
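Unbiased three-compartment CPP in male ICR mice. Day 1: 5 min confinement to the middle compartment, then 15 min free access; mice were grouped by equal bias. Days 2–4: vehicle or test drug s.c. 15 min before nicotine (0.5 mg/kg s.c.) in the paired side, with saline on the opposite side, 20 min sessions. Day 5: drug-free test with photosensor recording. AD50 from ≥3 doses, ≥8 mice per dose.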
Take `COC(=O)[C@@H]1[C@H]2CC[C@@H](C[C@H]1c1ccc(C)c(F)c1)N2`: the IC50 was 0.03 mg/kg.

For `CCc1cc([C@H]2[C@@H](c3ccc(C)cc3)C[C@@H]3CC[C@H]2N3C)on1`, the IC50 was 0.045 mg/kg.

In the case of `CC(NC(C)(C)C)C(=O)c1cccc(Cl)c1` (configuration not stated) [BUPROPION], the IC50 stood at 0.35 mg/kg.

For the next assay, the target named is Sodium-dependent dopamine transporter (Homo sapiens, UniProt Q01959). Kind of assay: Inhibition of human DAT expressed in HEK293 cells assessed as inhibition of [3H]DA reuptake after 10 mins by scintillation counting. The assay is classed as cell-based.
Sodium-dependent dopamine transporter, sequence (Q01959 whole entry): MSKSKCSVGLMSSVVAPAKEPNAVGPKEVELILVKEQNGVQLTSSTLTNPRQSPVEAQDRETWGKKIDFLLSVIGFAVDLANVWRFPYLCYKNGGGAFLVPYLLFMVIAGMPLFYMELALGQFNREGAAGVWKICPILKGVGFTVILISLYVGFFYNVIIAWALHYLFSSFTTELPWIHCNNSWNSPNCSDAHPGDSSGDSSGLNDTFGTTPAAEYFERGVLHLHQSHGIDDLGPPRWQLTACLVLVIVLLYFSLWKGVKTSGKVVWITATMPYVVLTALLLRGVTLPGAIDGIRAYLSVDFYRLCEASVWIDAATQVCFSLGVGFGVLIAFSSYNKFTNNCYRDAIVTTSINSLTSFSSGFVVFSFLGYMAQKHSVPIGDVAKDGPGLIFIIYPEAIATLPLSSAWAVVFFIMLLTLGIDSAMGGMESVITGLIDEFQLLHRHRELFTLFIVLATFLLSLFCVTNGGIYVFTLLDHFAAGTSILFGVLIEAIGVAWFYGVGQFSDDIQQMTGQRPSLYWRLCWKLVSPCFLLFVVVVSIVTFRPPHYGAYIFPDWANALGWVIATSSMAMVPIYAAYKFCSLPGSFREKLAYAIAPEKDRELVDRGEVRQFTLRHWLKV
Details: not given
In the case of `COC(=O)[C@@H]1[C@H]2CC[C@@H](C[C@H]1c1ccc(C)c(F)c1)N2`, the pIC50 is 8.19.

For the compound `CCc1cc([C@H]2[C@@H](c3ccc(C)cc3)C[C@@H]3CC[C@H]2N3C)on1`, the pIC50 was 9.12.

The test system of the next assay is Mus musculus. Description: Antipyretic activity against nicotine-induced hypothermia in ICR mouse assessed as change in rectal temperature dministered subcutaneously 15 mins prior to nicotine challenge and measured after 30 mins of 2.5 mg/kg nicotine challenge. The class given is functional, organism-based. Also on record: dose 2.5 mg/kg, route subcutaneous.
Details: not given
Summed up: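 Male ICR mice (20–25 g) were pretreated with saline or test drug 15 min before s.c. nicotine at 2.5 mg/kg. Rectal temperature was read by thermistor probe (24 mm insertion) just before and 30 min after nicotine, and the change was taken. Ambient temperature was 21–24 °C. AD50 with confidence limits came from ≥4 doses and ≥8 mice per dose.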
Turning to `COC(=O)[C@@H]1[C@H]2CC[C@@H](C[C@H]1c1ccc(C)c(F)c1)N2`, the IC50 came out at 7.4 mg/kg.

`CCc1cc([C@H]2[C@@H](c3ccc(C)cc3)C[C@@H]3CC[C@H]2N3C)on1`: the IC50 turned out to be 6.9 mg/kg.

On to `CC(NC(C)(C)C)C(=O)c1cccc(Cl)c1` (configuration not stated) [BUPROPION], for which the IC50 stood at 9.2 mg/kg.

In a further assay the target is T2, Acetylcholine receptor; alpha1/beta1/delta/gamma. Kind of assay: Agonist activity at human muscle-type alpha1beta1gammadelta nAChR in TE671/RD cells assessed as 86Rb+ efflux at 5 nM to 100 uM. The assay is classed as functional, cell-based.
Details: not given
In short, it runs like this: as §1
Turning to `COC(=O)[C@@H]1[C@H]2CC[C@@H](C[C@H]1c1ccc(C)c(F)c1)N2`, the result was inactive.

`CCc1cc([C@H]2[C@@H](c3ccc(C)cc3)C[C@@H]3CC[C@H]2N3C)on1`: the outcome was inactive.

Another assay deals with T1, Neuronal acetylcholine receptor; alpha4/beta4. Kind of assay: Antagonist activity against human alpha4beta4 nAChR in SHEP1 cells assessed as inhibition of carbamylcholine induced 86Rb+ efflux. The assay is classed as functional, cell-based.
Details: not given
Summed up:
as §2
Take `COC(=O)[C@@H]1[C@H]2CC[C@@H](C[C@H]1c1ccc(C)c(F)c1)N2`: the pIC50 is 4.60.

Turning to `CCc1cc([C@H]2[C@@H](c3ccc(C)cc3)C[C@@H]3CC[C@H]2N3C)on1`, the negative-log IC50 (pIC50) was 5.00.
